Results pooled from the literature.
Each line is one published result; the experiments were not run side by side.
Maob: Amine oxidase [flavin-containing] B (Maob, Rattus norvegicus, UniProt P19643)
GRM2: Metabotropic glutamate receptor 2 (GRM2, Homo sapiens, UniProt Q14416)
NMUR1: Neuromedin-U receptor 1 (NMUR1, Homo sapiens, UniProt Q9HB89)
RET: Proto-oncogene tyrosine-protein kinase receptor Ret (RET, Homo sapiens, UniProt P07949)
EPHX2: Bifunctional epoxide hydrolase 2 (EPHX2, Homo sapiens, UniProt P34913)
ALPI: Intestinal-type alkaline phosphatase (ALPI, Bos taurus, UniProt P19111)

O=c1cc(-c2ccc(O)c(-c3c(O)cc(O)c4c(=O)cc(-c5ccc(O)cc5)oc34)c2)oc2cc(O)cc(O)c12 — IC50 (Tyrosine-protein kinase JAK2 (JAK2, Homo sapiens, UniProt O60674); enzyme activity, inhibitor): 5 µM
CC(=NN=C1CS(=O)(=O)N(C)c2ccccc21)c1cc(C)cs1 — IC50 (Maob; enzyme activity, inhibitor, fluorescence): 3.83 µM
COc1ccc(-c2cc(C(N)=O)ncc2OCc2cn(C)cn2)c(F)c1 — IC50 (GRM2; ion flux, antagonist): 0.092 µM
CC(C)C[C@H](NC(=O)[C@H](Cc1ccccc1)NC(=O)[C@H](Cc1ccc(O)cc1)NC(=O)CNC(=O)[C@H](CCCNC(=N)N)NC(=O)[C@H](CO)NC(=O)[C@H](CCC(N)=O)NC(=O)[C@H](CO)NC(=O)[C@H](C)NC(=O)[C@H](Cc1ccccc1)NC(=O)[C@@H]1CCCN1C(=O)[C@H](CO)NC(=O)[C@H](CCC(N)=O)NC(=O)[C@H](Cc1ccccc1)NC(=O)[C@H](CCC(=O)O)NC(=O)[C@H](CCC(=O)O)NC(=O)[C@H](CC(=O)O)NC(=O)[C@@H](NC(=O)[C@H](CCCNC(=N)N)NC(=O)[C@@H](N)Cc1ccccc1)C(C)C)C(=O)N[C@@H](Cc1ccccc1)C(=O)N[C@@H](CCCNC(=N)N)C(=O)N1CCC[C@H]1C(=O)N[C@@H](CCCNC(=N)N)C(=O)N[C@@H](CC(N)=O)C(N)=O — IC50 (NMUR1; ligand displacement, radioligand; cell membranes): 0.00011 µM
CC(=NN=C1CS(=O)(=O)N(C)c2ccccc21)c1sccc1C — IC50 (Maob; enzyme activity, inhibitor, fluorescence): 2.38 µM
Cc1ccc(C(=O)Nc2ccc(Oc3cc4cnn(C)c4cc3-c3cn[nH]c3)c(F)c2)c(=O)n1-c1ccc(F)cc1 — IC50 (RET; enzyme activity, inhibitor): 0.59 µM
O=C(Nc1ccccc1F)NC12CC3CC(CC(C3)C1)C2 — IC50 (EPHX2; enzyme activity, inhibitor, fluorescence): 0.0037 µM
COc1ccc(N2CC3=C(C2=O)C(c2ccccc2O)NC(=O)N3)cc1 (centres unmarked) — IC50 (ALPI; enzyme activity, inhibitor, absorbance): 4.87 µM
CC(C)C[C@H](NC(=O)[C@H](Cc1ccccc1)NC(=O)[C@@H](N)Cc1ccc(O)cc1)C(=O)N[C@@H](Cc1ccccc1)C(=O)N[C@@H](CCCNC(=N)N)C(=O)N1CCC[C@H]1C(=O)N[C@@H](CCCNC(=N)N)C(=O)N[C@@H](CC(N)=O)C(N)=O — IC50 (NMUR1; ligand displacement, radioligand; cell membranes): 0.00066 µM
O=C(Cc1ccc(Nc2ncnc3[nH]ccc23)cc1)Nc1ccc(F)c(Cl)c1 — IC50 (RET; enzyme activity, inhibitor, mobility shift): > 20 µM
Nc1nc(NCc2ccccc2CO)c2[nH]cnc2n1 — IC50 (Methylated-DNA--protein-cysteine methyltransferase (MGMT, Homo sapiens, UniProt P16455); enzyme activity, inhibitor; 30 min): > 1000 µM
COc1ccc2cc(C=NN=C3CS(=O)(=O)N(C)c4ccccc43)c(Cl)nc2c1 — IC50 (Maob; enzyme activity, inhibitor, fluorescence): 2.22 µM
O=C(CCCCCCCCc1ccc(O)cc1)c1c(O)cccc1O — IC50 (EPHX2; enzyme activity, inhibitor, fluorescence): 18.6 µM
CC(=NN=C1CS(=O)(=O)N(C)c2ccccc21)c1cc(Cl)sc1Cl — IC50 (Maob; enzyme activity, inhibitor, fluorescence): 2.58 µM
CC(O)C(C)C(=O)N1CCC(NC(=O)Nc2ccc(OC(F)(F)F)c(F)c2)CC1 (centres unmarked) — IC50 (EPHX2; enzyme activity, inhibitor): 0.0001 µM
CC(=NN=C1CS(=O)(=O)N(C)c2ccccc21)c1sccc1Br — IC50 (Maob; enzyme activity, inhibitor, fluorescence): 3.82 µM
CNC(=O)c1cc2c(Oc3ccc(NC(=O)C4(C(=O)Nc5ccc(F)cc5)CC4)cc3)ccnc2cc1OC — IC50 (Tyrosine-protein kinase Lck, phosphorylated (LCK, Homo sapiens, UniProt P06239); enzyme activity, inhibitor, radiometric): 0.01 µM
COc1ccc(-c2cc(C(N)=O)ncc2OCc2noc(C)n2)c(F)c1 — IC50 (GRM2; ion flux, antagonist): 0.158 µM
Nc1ncc2c(n1)-c1c([nH]c3ccc(C#CC4CC4)cc13)CCCC2 — IC50 (Phosphatidylinositol 5-phosphate 4-kinase type-2 gamma (PIP4K2C, Homo sapiens, UniProt Q8TBX8); target engagement in cells, BRET): > 10 µM
COc1ccc2c(Oc3ccc4c(C(=O)Nc5ccccc5N)cccc4c3)ccnc2c1 — IC50 (RET; enzyme activity, inhibitor): > 0.5 µM
CN1CCN(c2ccc(Nc3ncc4cc(C#N)c(=O)n(C5CCCC5)c4n3)cc2)CC1 — IC50 (MAP/microtubule affinity-regulating kinase 4 (MARK4, Homo sapiens, UniProt Q96L34); enzyme activity, inhibitor): 0.403 µM
COc1ccc(-c2cc(C(N)=O)ncc2OCc2cnc(OC)nc2)c(F)c1 — IC50 (GRM2; ion flux, antagonist): 0.261 µM
O=C1NC2=C(C(=O)N(c3ccc(F)cc3)C2)C(c2ccccc2O)N1 (centres unmarked) — IC50 (ALPI; enzyme activity, inhibitor, absorbance): 6.54 µM
CC12CC3(C)CC(C)(C1)CC(NC(=O)Nc1ccccc1F)(C2)C3 — IC50 (EPHX2; enzyme activity, inhibitor, fluorescence): 0.0943 µM
O=C1NC2=C(C(=O)N(Cc3ccc(F)cc3)C2)C(c2ccccc2O)N1 (centres unmarked) — IC50 (ALPI; enzyme activity, inhibitor, absorbance): 1.27 µM
COc1ccc(-c2cc(C(N)=O)ncc2OCc2ccc(F)nc2)c(F)c1 — IC50 (GRM2; ion flux, antagonist): 0.074 µM
Cc1ccc2nc(Cl)c(C=NN=C3CS(=O)(=O)N(C)c4ccccc43)cc2c1 — IC50 (Maob; enzyme activity, inhibitor, fluorescence): 1.43 µM
CCC(CC12CC3CC(CC(C3)C1)C2)NC(=O)Nc1ccccc1F (centres unmarked) — IC50 (EPHX2; enzyme activity, inhibitor, fluorescence): 0.631 µM
CCCCCCCCN1CC2=C(C1=O)C(c1ccc(O)cc1)NC(=O)N2 (centres unmarked) — IC50 (ALPI; enzyme activity, inhibitor, absorbance): 8.23 µM
COc1ccc(-c2cc(C(N)=O)ncc2OCc2ccnc(C)c2)c(F)c1 — IC50 (GRM2; ion flux, antagonist): 0.059 µM
COc1ccc(-c2nsc(NC(=O)[C@@H]3C[C@H]3C)c2C)cc1 — IC50 (GRM2; calcium signal, antagonist): > 12.5 µM
O=C1NC2=C(C(=O)N(c3ccc(Cl)cc3)C2)C(c2ccccc2O)N1 (centres unmarked) — IC50 (ALPI; enzyme activity, inhibitor, absorbance): 2.94 µM
Cc1cnc(-c2ccc(-c3ccc(NC(=O)Nc4c(F)cc(F)cc4F)cc3F)c3c2C(=O)NC3)[nH]1 — IC50 (RET; enzyme activity, inhibitor): 0.0148 µM
CC(C)(C)n1nc(-c2cnc3cc(OC4CC4)ccc3c2)c(C(N)=O)c1N — IC50 (Mitogen-activated protein kinase kinase kinase 10 (MAP3K10, Homo sapiens, UniProt Q02779); cell-free assay): > 10 µM
O=C1N=C(Nc2ccccc2)S/C1=C\c1ccccc1OCc1cn(Cc2ccccc2Br)nn1 — IC50 (Aldo-keto reductase family 1 member B1 (AKR1B1, Homo sapiens, UniProt P15121); enzyme activity, inhibitor, absorbance; pH 6.2): 37 µM
COc1ccc(-c2cc(C(N)=O)ncc2OCc2ccnc(OC)c2)c(F)c1 — IC50 (GRM2; ion flux, antagonist): 0.135 µM
O=c1[nH]c2c(Br)cccc2n1C1CCN(S(=O)(=O)c2ccc(I)cc2)CC1 — IC50 (N-glycosylase/DNA lyase (OGG1, Homo sapiens, UniProt O15527); enzyme activity, inhibitor): 14 µM
O=C1NC2=C(C(=O)N(Cc3ccc(F)cc3)C2)C(c2ccc(O)cc2)N1 (centres unmarked) — IC50 (ALPI; enzyme activity, inhibitor, absorbance): 4.76 µM
